# Measurements pooled from the literature.
# Compare with care: the assays were run in different laboratories.
# gag-pol reverse transcriptase: Gag-Pol polyprotein, reverse transcriptase (gag-pol, Human immunodeficiency virus 1, UniProt P03366)
# OPRD1: Delta-type opioid receptor (OPRD1, Homo sapiens, UniProt P41143)
# CA2: Carbonic anhydrase 2 (CA2, Homo sapiens, UniProt P00918)
# PLG trypsin-like site: Plasminogen, trypsin-like site (PLG, Homo sapiens, UniProt P00747)
SMILES,target,assay,setting,quantity,result
Cc1cc(/C=C/C#N)cc(C)c1Nc1ccnc(Nc2ccc(C#N)cc2)n1,gag-pol reverse transcriptase,"binding, SPR",,Kd,2.53 µM
CNC[C@@H](Cc1ccc(O)cc1)N1CCN(CC2CCCCCC2)[C@@H](C(C)C)C1,OPRD1,cell-free assay,,IC50,> 10 µM
O=c1c(O)c(-c2ccc(O[C@@H]3O[C@H](CO)[C@@H](O)[C@H](O)[C@H]3O)c(O)c2)oc2cc(O)cc(O)c12,CA2,"enzyme activity, inhibitor, absorbance",,Ki,0.0222 µM
CS(=O)(=O)c1cccc(OCCCC(=O)N[C@H]2C[C@@H]3C[C@@H]3C2=O)c1 (relative stereo),"Transcriptional activator protein LasR (lasR, Pseudomonas aeruginosa, UniProt P25084, A127W/Y93F)","reporter gene, agonist",,EC50,0.35 µM
On1ccc2ccccc2c1=S,CA2,"enzyme activity, inhibitor, absorbance",pH 8,Ki,15 µM
O=C(CCCOc1cccc(Br)c1)N[C@H]1C[C@@H]2C[C@@H]2C1=O (relative stereo),"Transcriptional activator protein LasR (lasR, Pseudomonas aeruginosa, UniProt P25084, A127W)","reporter gene, agonist",,EC50,0.2 µM
C[C@H](N)Cn1ncc2ccc3c(c21)CCCO3,"Alpha-2A adrenergic receptor (ADRA2A, Homo sapiens, UniProt P08913)","ligand displacement, radioligand",,Ki,6.26 µM
O=C(NCc1ccncc1)Nc1ccc(S(=O)(=O)N2CC3CCC(C2)O3)cc1,"Nicotinamide phosphoribosyltransferase (NAMPT, Homo sapiens, UniProt P43490)","ligand displacement, FP",,Kd,2 to 6 µM
CNC[C@H](Cc1ccc(O)cc1)NC[C@H](Cc1ccc(O)cc1)NCC1CCC(C)CC1 (some centres unmarked),OPRD1,cell-free assay,,IC50,> 10 µM
CC(C)(C)[C@H](NC(=O)[C@H](CCCNC(=N)N)NC(=O)Cc1ccc(CN)cc1)C(=O)N[C@@H](CCONC(=N)N)C(=O)NCc1ccc(C(=N)N)cc1,PLG trypsin-like site,"enzyme activity, inhibitor",pH 8,Ki,3.3 µM
On1ccccc1=S,CA2,"enzyme activity, inhibitor, absorbance",,Ki,567 µM
CCC(C)[C@@H](CNC)N1CCN(CCCC2CCCCC2)[C@H](C(C)C)C1 (some centres unmarked),OPRD1,cell-free assay,,IC50,> 10 µM
CC(C)(C)[C@H](NC(=O)[C@H](CCCNC(=N)N)NC(=O)Cc1ccc(CNC(=N)N)cc1)C(=O)N[C@@H](CCCNC(=N)N)C(=O)NCc1ccc(C(=N)N)cc1,PLG trypsin-like site,"enzyme activity, inhibitor",pH 8,Ki,3.5 µM
CCCC[C@H](CNCc1ccccc1)N1CCN(CC2CCCCCC2)[C@H](Cc2ccc(O)cc2)C1,OPRD1,cell-free assay,,IC50,> 10 µM
Cc1cn([C@@H]2CC[C@H](OC(C(=O)O)C(=O)O)C2)c(=O)[nH]c1=O,gag-pol reverse transcriptase,"enzyme activity, inhibitor",,Ki,6.6 µM
Cn1cc(-c2cccc(N3CCc4c(sc5c4CC(C)(C)C5)C3=O)c2CO)cc(Nc2ccncn2)c1=O,"Receptor tyrosine-protein kinase erbB-2 (ERBB2, Homo sapiens, UniProt P04626)","enzyme activity, inhibitor, FRET",,Ki,1.75 µM
CC(C)(C)[C@H](NC(=O)[C@H](CCONC(=N)N)NC(=O)Cc1ccc(CNC(=N)N)cc1)C(=O)N[C@@H](CCCCN)C(=O)NCc1ccc(C(=N)N)cc1,PLG trypsin-like site,"enzyme activity, inhibitor",pH 8,Ki,28 µM
